{
  "source": "ChEMBL document CHEMBL4007452",
  "about": "“Discovery of an Orally Selective Inhibitor of Signal Transducer and Activator of Transcription 3 Using Advanced Multiple Ligand Simultaneous Docking” (J Med Chem, 2017)",
  "key": {"[1]": {"test": "Clearance in Sprague-Dawley rat plasma at 1 mg/kg, iv measured after 24 hrs by UPLC analysis", "assay_type": "ADME, organism-based", "summary_of_the_method": "(§1)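 Parameters were derived from the concentration-time profiles. The bioanalytical method was validated to FDA guidelines for selectivity, linearity, LLOQ, accuracy, precision, recovery, matrix effect and stability.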"}, "U2OS": {"test_system": "U2OS", "test": "Antiproliferative activity against human U2OS cells after 24 hrs by MTT assay", "assay_type": "functional, cell-based", "summary_of_the_method": "(§2)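 Cells were seeded at 3000 per well and incubated 24 h at 37 °C. Compounds were added in triplicate with 10% FBS: 0.1-10 or 0.1-20 µM for cancer lines, 3.125-400 µM for MCF-10A. Viability was read by MTT absorbance at 595 nm, with IC50 fitted from the curves. DMSO stocks were 20 mM.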"}, "MDA-MB-231 [2]": {"test_system": "MDA-MB-231", "test": "Induction of apoptosis in human MDA-MB-231 cells assessed as increase in cleaved caspase level at 2.5 to 5 uM after 12 hrs by immunoblot analysis", "assay_type": "functional, cell-based", "summary_of_the_method": "(§3)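 MDA-MB-231 cells at 60–80% confluence were treated 12 h with 10% FBS at 2.5-10 µM or 2.5-5 µM, against a DMSO control. Whole-cell lysates were immunoblotted, with bands quantified as percent of control.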"}, "Rattus norvegicus [3]": {"test_system": "Rattus norvegicus", "test": "Apparent volume of distribution in Sprague-Dawley rat plasma at 10 mg/kg, po measured after 24 hrs by UPLC analysis", "assay_type": "ADME, organism-based", "conditions": "in vivo", "summary_of_the_method": "as §1, with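 “Rat plasma sampled from 2 min to 24 h after a single i.v. (1 mg/kg) or p.o. (10 mg/kg) dose. Parameters” for “Parameters”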"}, "[4]": {"test": "AUC (0 to infinity) in Sprague-Dawley rat plasma at 1 mg/kg, iv measured after 24 hrs by UPLC analysis", "assay_type": "ADME, organism-based", "design": "dose 1 mg/kg, time infinity, route intravenous", "summary_of_the_method": "as §1, with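 “Rat plasma sampled from 2 min to 24 h after a single i.v. (1 mg/kg) or p.o. (10 mg/kg) dose. Parameters” for “Parameters”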"}, "[5]": {"test": "Cmax in Sprague-Dawley rat plasma at 1 mg/kg, iv measured after 24 hrs by UPLC analysis", "assay_type": "ADME, organism-based", "design": "dose 1 mg/kg, route intravenous", "summary_of_the_method": "as §1, with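 “Rat plasma sampled from 2 min to 24 h after a single i.v. (1 mg/kg) or p.o. (10 mg/kg) dose. Parameters” for “Parameters”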"}, "MCF-10A": {"test_system": "MCF-10A", "test": "Antiproliferative activity against human MCF10A cells after 24 hrs by MTT assay", "assay_type": "cell-based", "summary_of_the_method": "as §2"}, "MDA-MB-231 [6]": {"test_system": "MDA-MB-231", "test": "Anticancer activity against human MDA-MB-231 cells xenografted in BALB/c nude mouse assessed as reduction in tumor volume at 5 mg/kg, po qd administered for 32 days", "assay_type": "functional", "design": "scale not given: the % may be the effect or the level left", "conditions": "in the assay text read “tumor weight” for “tumor volume”"}, "MDA-MB-231 [7]": {"test_system": "MDA-MB-231", "test": "Anticancer activity against human MDA-MB-231 cells xenografted in BALB/c nude mouse assessed as reduction in tumor volume at 10 mg/kg, po qd administered for 32 days", "assay_type": "functional", "design": "scale not given: the % may be the effect or the level left", "summary_of_the_method": "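Female athymic BALB/c nude mice, 6 weeks old, bearing s.c. flank MDA-MB-231 xenografts (5 x 10^6 cells). Dosing began at about 100 mm3 tumor volume; 8 mice per group, one tumor each. Drug was given orally in saline, with a saline vehicle control, for 32 days. Caliper L and W measured every other day; volume = 0.5236×L×W².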"}, "[8]": {"test": "Tmax in Sprague-Dawley rat plasma at 1 mg/kg, iv measured after 24 hrs by UPLC analysis", "assay_type": "ADME, organism-based", "summary_of_the_method": "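Rats dosed i.v. or p.o. Plasma concentrations followed from 2 min to 24 h after dosing. The bioanalytical method was validated to FDA guidelines for selectivity, linearity, LLOQ, accuracy, precision, recovery, matrix effect and stability.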"}, "[9]": {"test": "Selectivity ratio of IC50 for human MCF-10A cells to IC50 for human MDA-MB-231 cells", "summary_of_the_method": "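MTT viability assay. MCF-10A was grown in RPMI-1640 and MDA-MB-231 in DMEM, each with 10% FBS. Cells were seeded at 3000 per well and left 24 h at 37 °C. Compound was then added in triplicate with 10% FBS, at 0.1-10 µM for the cancer cells and 3.125-400 µM for MCF-10A. Absorbance was read at 595 nm. The ratio is IC50 for MCF-10A over IC50 for MDA-MB-231.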"}, "Mus musculus [10]": {"test_system": "Mus musculus", "test": "Toxicity in BALB/c nude mouse xenografted with human MDA-MB-231 cells assessed as kidney damage at 2.5 to 10 mg/kg, po qd administered for 32 days by H&E staining based light microscopy", "assay_type": "organism-based", "conditions": "in vivo, 768 h", "summary_of_the_method": "(§4)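 6-week-old female athymic SPF BALB/c nude mice received 5 x 10^6 MDA-MB-231 cells s.c. in the flank. Oral treatment began once tumors reached about 100 mm3, with 8 mice per group and a saline vehicle control. […] Treatment lasted 32 days. Heart, liver, spleen, lung and kidney were fixed 48 h in 10% neutral-buffered formaldehyde, paraffin-embedded, cut at 5 µm, H&E-stained and examined by light microscopy.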"}, "[11]": {"target": "T1, Signal transducer and activator of transcription 3 (Homo sapiens, UniProt P40763)", "T1 sequence (P40763 whole entry)": "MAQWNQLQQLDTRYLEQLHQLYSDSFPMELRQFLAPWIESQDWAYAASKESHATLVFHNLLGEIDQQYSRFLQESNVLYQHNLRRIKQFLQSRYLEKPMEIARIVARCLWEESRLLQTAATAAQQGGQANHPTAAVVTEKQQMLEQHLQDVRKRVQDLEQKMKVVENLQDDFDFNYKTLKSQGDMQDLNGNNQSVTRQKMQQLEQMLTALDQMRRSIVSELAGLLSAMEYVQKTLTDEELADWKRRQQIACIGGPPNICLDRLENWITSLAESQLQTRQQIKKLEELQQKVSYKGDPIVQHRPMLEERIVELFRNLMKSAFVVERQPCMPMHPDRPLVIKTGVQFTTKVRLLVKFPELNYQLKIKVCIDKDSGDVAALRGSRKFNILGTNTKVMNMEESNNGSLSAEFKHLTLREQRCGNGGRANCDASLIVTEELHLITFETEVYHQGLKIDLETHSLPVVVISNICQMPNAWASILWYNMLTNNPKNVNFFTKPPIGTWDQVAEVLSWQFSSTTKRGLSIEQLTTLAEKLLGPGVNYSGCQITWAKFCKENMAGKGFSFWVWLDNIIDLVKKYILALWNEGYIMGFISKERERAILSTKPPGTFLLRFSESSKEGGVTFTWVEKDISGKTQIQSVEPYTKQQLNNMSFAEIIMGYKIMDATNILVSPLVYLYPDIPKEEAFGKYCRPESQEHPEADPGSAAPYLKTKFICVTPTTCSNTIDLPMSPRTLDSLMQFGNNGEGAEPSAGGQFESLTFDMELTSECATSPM", "conditions": "5 uM"}, "Rattus norvegicus [12]": {"test_system": "Rattus norvegicus", "test": "AUMC (0 to t) in Sprague-Dawley rat plasma at 1 mg/kg, iv measured after 24 hrs by UPLC analysis", "assay_type": "ADME, organism-based", "conditions": "in vivo", "summary_of_the_method": "as §1, with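 “Rat plasma sampled from 2 min to 24 h after a single i.v. (1 mg/kg) or p.o. (10 mg/kg) dose. Parameters” for “Parameters”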"}, "[13]": {"target": "Epidermal growth factor receptor (Homo sapiens) (UniProt P00533)", "sequence (P00533 whole entry)": "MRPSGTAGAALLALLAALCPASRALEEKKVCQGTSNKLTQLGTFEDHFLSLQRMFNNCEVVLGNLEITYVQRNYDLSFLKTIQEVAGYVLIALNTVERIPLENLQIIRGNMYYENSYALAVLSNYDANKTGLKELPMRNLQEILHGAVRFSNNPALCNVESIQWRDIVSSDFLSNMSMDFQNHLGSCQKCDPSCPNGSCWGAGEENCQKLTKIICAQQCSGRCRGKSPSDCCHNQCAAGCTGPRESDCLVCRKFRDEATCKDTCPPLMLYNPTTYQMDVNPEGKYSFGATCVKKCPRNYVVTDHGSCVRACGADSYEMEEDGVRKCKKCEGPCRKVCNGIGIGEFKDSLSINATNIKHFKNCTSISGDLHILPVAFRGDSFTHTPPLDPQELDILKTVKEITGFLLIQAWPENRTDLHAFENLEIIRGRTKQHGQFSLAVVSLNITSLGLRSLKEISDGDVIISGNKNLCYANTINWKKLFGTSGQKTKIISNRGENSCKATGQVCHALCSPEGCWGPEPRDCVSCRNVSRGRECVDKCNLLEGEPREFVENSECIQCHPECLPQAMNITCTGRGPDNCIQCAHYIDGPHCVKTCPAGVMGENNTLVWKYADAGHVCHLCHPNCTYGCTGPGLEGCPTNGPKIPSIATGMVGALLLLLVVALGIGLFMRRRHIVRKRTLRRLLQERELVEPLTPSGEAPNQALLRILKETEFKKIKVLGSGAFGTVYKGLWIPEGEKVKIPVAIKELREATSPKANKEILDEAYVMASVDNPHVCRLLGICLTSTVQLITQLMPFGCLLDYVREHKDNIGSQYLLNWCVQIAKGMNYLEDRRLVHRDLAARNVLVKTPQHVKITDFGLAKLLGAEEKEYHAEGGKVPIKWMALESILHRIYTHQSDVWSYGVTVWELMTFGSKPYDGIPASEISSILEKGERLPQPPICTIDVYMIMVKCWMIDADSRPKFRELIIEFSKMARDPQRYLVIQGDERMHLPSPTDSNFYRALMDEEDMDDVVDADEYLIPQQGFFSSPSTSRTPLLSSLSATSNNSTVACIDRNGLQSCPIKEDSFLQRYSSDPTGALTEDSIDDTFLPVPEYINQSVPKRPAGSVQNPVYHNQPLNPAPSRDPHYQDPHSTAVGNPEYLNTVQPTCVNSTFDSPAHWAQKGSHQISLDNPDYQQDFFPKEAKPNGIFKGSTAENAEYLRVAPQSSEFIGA", "test": "Inhibition of EGFR in human MDA-MB-231 cells assessed as reduction in p-Akt level at 2.5 to 5 uM after 12 hrs by immunoblot analysis", "assay_type": "cell-based", "summary_of_the_method": "as §3"}, "[14]": {"test": "MRT (0 to infinity) in Sprague-Dawley rat plasma at 1 mg/kg, iv measured after 24 hrs by UPLC analysis", "assay_type": "ADME, organism-based", "summary_of_the_method": "as §1, with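 “Rat plasma sampled from 2 min to 24 h after a single i.v. (1 mg/kg) or p.o. (10 mg/kg) dose. Parameters” for “Parameters”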"}, "Rattus norvegicus [15]": {"test_system": "Rattus norvegicus", "test": "AUMC (0 to t) in Sprague-Dawley rat plasma at 10 mg/kg, po measured after 24 hrs by UPLC analysis", "assay_type": "ADME, organism-based", "conditions": "in vivo", "summary_of_the_method": "as §1, with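 “Rat plasma sampled from 2 min to 24 h after a single i.v. (1 mg/kg) or p.o. (10 mg/kg) dose. Parameters” for “Parameters”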"}, "[16]": {"test": "Antiproliferative activity against human BkPC-3 cells after 24 hrs by MTT assay", "assay_type": "functional, cell-based", "conditions": "BkPC-3, 24 h", "summary_of_the_method": "as §2"}, "[17]": {"test": "MRT (0 to t) in Sprague-Dawley rat plasma at 10 mg/kg, po measured after 24 hrs by UPLC analysis", "assay_type": "ADME, organism-based", "summary_of_the_method": "as §1, with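 “Rat plasma sampled from 2 min to 24 h after a single i.v. (1 mg/kg) or p.o. (10 mg/kg) dose. Parameters” for “Parameters”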"}, "[18]": {"target": "T1, Signal transducer and activator of transcription 3", "conditions": "2.5 to 5 uM"}, "Mus musculus [19]": {"test_system": "Mus musculus", "test": "In vivo inhibition of STAT3 in po dosed BALB/c nude mouse xenografted with human MDA-MB-231 assessed as reduction in p-STAT3(Y705) level administered as qd for 32 days by Western blot analysis", "assay_type": "functional, organism-based", "summary_of_the_method": "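Whole-cell lysates from MDA-MB-231 xenograft tumors of mice dosed orally at 2.5, 5 or 10 mg/kg were immunoblotted for P-STAT3(Y705), T-STAT3 and GAPDH.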"}, "[20]": {"test": "Apparent volume of distribution in Sprague-Dawley rat plasma at 1 mg/kg, iv measured after 24 hrs by UPLC analysis", "assay_type": "ADME, organism-based", "conditions": "read-out: Vz", "summary_of_the_method": "as §1, with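 “Rat plasma sampled from 2 min to 24 h after a single i.v. (1 mg/kg) or p.o. (10 mg/kg) dose. Parameters” for “Parameters”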"}, "Mus musculus [21]": {"test_system": "Mus musculus", "test": "Toxicity in BALB/c nude mouse xenografted with human MDA-MB-231 cells assessed as liver damage at 2.5 to 10 mg/kg, po qd administered for 32 days by H&E staining based light microscopy", "assay_type": "organism-based", "conditions": "in vivo, 768 h", "summary_of_the_method": "as §4"}, "Mus musculus [22]": {"test_system": "Mus musculus", "test": "Toxicity in BALB/c nude mouse xenografted with human MDA-MB-231 cells assessed as lung damage at 2.5 to 10 mg/kg, po qd administered for 32 days by H&E staining based light microscopy", "assay_type": "organism-based", "conditions": "in vivo, 768 h", "summary_of_the_method": "as §4"}},
  "note": "pIC50: −log10 of the molar value. Active and inactive are the calls of the source. No cut-off for these calls is given here.",
  "data": [
    {"smiles": "NS(=O)(=O)c1cccc2c1C(=O)C=C(Nc1ccccc1N1CCNCC1)C2=O", "values": [
      {"measurement": "clearance", "setting": "[1]", "value": 87.7, "unit": "mL/min/kg"},
      {"measurement": "pIC50", "setting": "U2OS", "value": 5.82},
      {"measurement": "Activity", "setting": "MDA-MB-231 [2]", "value": "Active"},
      {"measurement": "Vz", "setting": "Rattus norvegicus [3]", "value": 32.0925, "unit": "L/kg"},
      {"measurement": "AUC(0-inf)", "setting": "[4]", "value": 199, "unit": "ng·h/mL"},
      {"measurement": "Cmax", "setting": "[5]", "value": 359, "unit": "ng/mL"},
      {"measurement": "pIC50", "setting": "MCF-10A", "value": 3.89},
      {"measurement": "Activity", "setting": "MDA-MB-231 [6]", "value": 60, "unit": "%"},
      {"measurement": "Activity", "setting": "MDA-MB-231 [7]", "value": 70, "unit": "%"},
      {"measurement": "Tmax", "setting": "[8]", "value": 1.98, "unit": "min"},
      {"measurement": "Ratio IC50", "setting": "[9]", "value": 184},
      {"measurement": "Activity", "setting": "Mus musculus [10]", "value": "Non-Toxic"},
      {"measurement": "inhibition", "setting": "[11]", "value": "Tde"},
      {"measurement": "AUMCt", "setting": "Rattus norvegicus [12]", "value": 109.3, "unit": "hr2.ng/ml"},
      {"measurement": "inhibition", "setting": "[13]", "value": "inactive"},
      {"measurement": "MRT inf", "setting": "[14]", "value": 42.6, "unit": "min"},
      {"measurement": "AUMCt", "setting": "Rattus norvegicus [15]", "value": 1622.6, "unit": "hr2.ng/ml"},
      {"measurement": "pIC50", "setting": "[16]", "value": 5.29},
      {"measurement": "MRT last at 24 h", "setting": "[17]", "value": 112, "unit": "min"},
      {"measurement": "inhibition", "setting": "[18]", "value": "Active"},
      {"measurement": "inhibition", "setting": "Mus musculus [19]", "value": "Dose-dependent effect"},
      {"measurement": "Vd", "setting": "[20]", "value": 4.94, "unit": "L/kg"},
      {"measurement": "Activity", "setting": "Mus musculus [21]", "value": "Non-Toxic"},
      {"measurement": "Activity", "setting": "Mus musculus [22]", "value": "Non-Toxic"}
    ]}
  ]
}
